Reference: ChEMBL document CHEMBL1135789, “Novel structures derived from 2-[[(2-pyridyl)methyl]thio]-1H-benzimidazole as anti-Helicobacter pylori agents, Part 2” (J Med Chem, 2002)
Values after ≈ are worked out from the molar mass of the structure shown.

Columns and labels:
[1] = system: Mus musculus; test: AUC (area under curve) after oral dosing by gavage needle at 30 mg/kg in C57BL/6NTac female mice; Not checked; type: ADME, organism-based, Plasma; design: dose 30 mg/kg, route oral; details: in vivo
Summary of the method: (§1)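 Single oral gavage dose of 30 mg/kg in 85:15 0.5% aqueous hydroxypropylmethylcellulose:PEG-400, given to female C57BL/6NTac mice (6 weeks, 20 g). Plasma was diluted with MeCN to remove proteins, and the parent compound was quantified by LC-MS in single ion recording mode against calibration curves (LLOQ 10-50 ng/mL).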

[2] = system: Mus musculus; test: Maximum plasma concentration (Cmax) after oral dosing by gavage needle at 30 mg/kg in C57BL/6NTac female mice; Not checked; type: ADME, organism-based; design: dose 30 mg/kg, route oral; details: in vivo; summary of the method: as §1
[3] = system: Helicobacter pylori; test: Minimum inhibitory concentration against Helicobacter pylori (Helicobacter pylori) ARHp strain 115; type: functional
Summary of the method: (§2)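 Broth microdilution with two-fold serial dilutions in Brucella broth plus 5% (v/v) heat-inactivated FCS. Strains were pre-grown microaerophilically (5% O2, 10% CO2, 85% N2) on blood agar at 37 °C and passaged twice. The inoculum was a final 10^7 cells/mL.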

[4] = system: Helicobacter pylori; test: Minimum inhibitory concentration against Helicobacter pylori (Helicobacter pylori) ARHp strain 206; type: functional; summary of the method: as §2
[5] = system: Helicobacter pylori; test: Minimum inhibitory concentration against Helicobacter pylori (Helicobacter pylori) ARHp strain 80; type: functional; summary of the method: as §2
[6] = system: Helicobacter pylori; test: Minimum inhibitory concentration against Helicobacter pylori (Helicobacter pylori) ARHp strain 81; type: functional; summary of the method: as §2
[7] = system: Helicobacter pylori; test: Minimum bacterial concentration (MBC) at which maximum growth inhibition against Helicobacter pylori has occurred; type: functional
Summary of the method: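 Strain ARHp206. Aliquots from microdilution wells showing no growth were plated on trypticase soy agar with 5% sheep blood. The MBC was judged by visual inspection as the concentration giving maximum growth inhibition.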

[8] = Maximum plasma concentration (Cmax) after oral dosing by gavage needle at 30 mg/kg in C57BL/6NTac female mice; type: ADME, organism-based; design: dose 30 mg/kg, route oral; details: mouse; summary of the method: as §1
[9] = system: Mus musculus; test: AUC (area under curve) after oral dosing by gavage needle at 30 mg/kg in C57BL/6NTac female mice; type: ADME, organism-based, Plasma; design: dose 30 mg/kg, route oral; details: in vivo; summary of the method: as §1
[10] = system: Mus musculus; test: Maximum plasma concentration (Cmax) after oral dosing by gavage needle at 30 mg/kg in C57BL/6NTac female mice; Not detected; type: ADME, organism-based; design: dose 30 mg/kg, route oral; details: in vivo; summary of the method: as §1
[11] = system: Mus musculus; test: AUC (area under curve) after oral dosing by gavage needle at 30 mg/kg in C57BL/6NTac female mice; Not detected; type: ADME, organism-based, Plasma; design: dose 30 mg/kg, route oral; details: in vivo; summary of the method: as §1

Cc1c(CSc2nc3ccccc3[nH]2)cccc1SCCNS(=O)(=O)c1cccc2cccnc12
AUC [1]: Not checked
Cmax [2]: Not checked
MIC [3]: 4 µg/mL (≈ 7.68 µM)
MIC [4]: 8 µg/mL (≈ 15.4 µM)
MIC [5]: 4 µg/mL (≈ 7.68 µM)
MIC [6]: 8 µg/mL (≈ 15.4 µM)
MBC [7]: > 8 µg/mL

Cc1c(CSc2nc3ccccc3[nH]2)cccc1SCCNC(=O)Nc1ccccc1
Cmax [8]: 140 ng/mL
AUC [9]: 283 ng·h/mL
MIC [3]: 0.5 µg/mL (≈ 1.11 µM)
MIC [4]: 0.5 µg/mL (≈ 1.11 µM)
MIC [5]: 0.5 µg/mL (≈ 1.11 µM)
MIC [6]: 0.5 µg/mL (≈ 1.11 µM)
MBC [7]: 8 µg/mL (≈ 17.8 µM)

Cc1c(CSc2nc3ccccc3[nH]2)cccc1SCCO
AUC [1]: Not checked
Cmax [2]: Not checked
MIC [3]: 1 µg/mL (≈ 3.03 µM)
MIC [4]: 1 µg/mL (≈ 3.03 µM)
MIC [5]: 1 µg/mL (≈ 3.03 µM)
MIC [6]: 1 µg/mL (≈ 3.03 µM)
MBC [7]: > 8 µg/mL

COc1cccc(NC(=O)OCCSc2cccc(CSc3nc4ccccc4[nH]3)c2C)c1
Cmax [8]: 797 ng/mL
AUC [9]: 1630 ng·h/mL
MIC [3]: 0.25 µg/mL (≈ 0.521 µM)
MIC [4]: 0.5 µg/mL (≈ 1.04 µM)
MIC [5]: 0.25 µg/mL (≈ 0.521 µM)
MIC [6]: 0.5 µg/mL (≈ 1.04 µM)
MBC [7]: 8 µg/mL (≈ 16.7 µM)

Cc1c(CSc2nc3ccccc3[nH]2)cccc1SCC(=O)NCc1cccs1
Cmax [10]: Not detected
AUC [11]: Not detected
MIC [3]: 0.5 µg/mL (≈ 1.14 µM)
MIC [4]: 1 µg/mL (≈ 2.27 µM)
MIC [5]: 0.5 µg/mL (≈ 1.14 µM)
MIC [6]: 1 µg/mL (≈ 2.27 µM)
MBC [7]: 8 µg/mL (≈ 18.2 µM)

Cc1c(CSc2nccs2)cccc1SCCOC(=O)Nc1ccccc1
Cmax [8]: 74 ng/mL
AUC [9]: 99 ng·h/mL
MIC [3]: 0.5 µg/mL (≈ 1.2 µM)
MIC [4]: 0.5 µg/mL (≈ 1.2 µM)
MIC [5]: 0.5 µg/mL (≈ 1.2 µM)
MIC [6]: 0.5 µg/mL (≈ 1.2 µM)
MBC [7]: 8 µg/mL (≈ 19.2 µM)

Cc1c(CSc2ccncc2)cccc1SCCOC(=O)Nc1ccccc1
AUC [1]: Not checked
Cmax [2]: Not checked
MIC [3]: 0.25 µg/mL (≈ 0.609 µM)
MIC [4]: 0.5 µg/mL (≈ 1.22 µM)
MIC [5]: 0.25 µg/mL (≈ 0.609 µM)
MIC [6]: 0.5 µg/mL (≈ 1.22 µM)
MBC [7]: 8 µg/mL (≈ 19.5 µM)

Cc1c(CSc2nc3ccccc3[nH]2)cccc1SCC(=O)N1CCCCC1
Cmax [8]: 57 ng/mL
AUC [9]: 135 ng·h/mL
MIC [3]: 0.25 µg/mL (≈ 0.607 µM)
MIC [4]: 0.5 µg/mL (≈ 1.21 µM)
MIC [5]: 0.25 µg/mL (≈ 0.607 µM)
MIC [6]: 0.5 µg/mL (≈ 1.21 µM)
MBC [7]: > 8 µg/mL

Cc1c(CSc2nc3ccccc3[nH]2)cccc1SCCN
AUC [1]: Not checked
Cmax [2]: Not checked
MIC [3]: 4 µg/mL (≈ 12.1 µM)
MIC [4]: 8 µg/mL (≈ 24.3 µM)
MIC [5]: 4 µg/mL (≈ 12.1 µM)
MIC [6]: 8 µg/mL (≈ 24.3 µM)
MBC [7]: > 8 µg/mL

Cc1c(CSc2nc3ccccc3[nH]2)cccc1SCC(=O)O
AUC [1]: Not checked
Cmax [2]: Not checked
MIC [3]: > 16 µg/mL
MIC [4]: > 16 µg/mL
MIC [5]: > 16 µg/mL
MIC [6]: > 16 µg/mL
MBC [7]: > 8 µg/mL

Cc1c(CSc2nc3ccccc3[nH]2)cccc1SCC(=O)NCc1ccccc1
Cmax [10]: Not detected
AUC [11]: Not detected
MIC [3]: 1 µg/mL (≈ 2.31 µM)
MIC [4]: 1 µg/mL (≈ 2.31 µM)
MIC [5]: 1 µg/mL (≈ 2.31 µM)
MIC [6]: 1 µg/mL (≈ 2.31 µM)
MBC [7]: 1 µg/mL (≈ 2.31 µM)

Cc1c(CSc2nc3ccccc3[nH]2)cccc1SCCOC(=O)Nc1ccc(F)c(F)c1
Cmax [8]: 398 ng/mL
AUC [9]: 1130 ng·h/mL
MIC [3]: 0.25 µg/mL (≈ 0.515 µM)
MIC [4]: 0.5 µg/mL (≈ 1.03 µM)
MIC [5]: 0.25 µg/mL (≈ 0.515 µM)
MIC [6]: 0.5 µg/mL (≈ 1.03 µM)
MBC [7]: 8 µg/mL (≈ 16.5 µM)

Cc1c(CSc2nc3ccccc3[nH]2)cccc1SCCOC(=O)Nc1ccccc1
Cmax [8]: 906 ng/mL
AUC [9]: 2070 ng·h/mL
MIC [3]: 0.5 µg/mL (≈ 1.11 µM)
MIC [4]: 0.5 µg/mL (≈ 1.11 µM)
MIC [5]: 0.5 µg/mL (≈ 1.11 µM)
MIC [6]: 0.5 µg/mL (≈ 1.11 µM)
MBC [7]: 1 µg/mL (≈ 2.22 µM)

Cc1c(CSc2nc3ccccc3[nH]2)cccc1SCCNC(=O)c1cnccn1
Cmax [8]: 471 ng/mL
AUC [9]: 271 ng·h/mL
MIC [3]: 0.25 µg/mL (≈ 0.574 µM)
MIC [4]: 0.5 µg/mL (≈ 1.15 µM)
MIC [5]: 0.25 µg/mL (≈ 0.574 µM)
MIC [6]: 0.5 µg/mL (≈ 1.15 µM)
MBC [7]: > 8 µg/mL

Cc1c(CSc2nc3ccccc3[nH]2)cccc1SCCOC(=O)Nc1ccc(N(C)C)cc1
Cmax [8]: 331 ng/mL
AUC [9]: 299 ng·h/mL
MIC [3]: 0.5 µg/mL (≈ 1.01 µM)
MIC [4]: 1 µg/mL (≈ 2.03 µM)
MIC [5]: 0.5 µg/mL (≈ 1.01 µM)
MIC [6]: 1 µg/mL (≈ 2.03 µM)
MBC [7]: > 8 µg/mL

CC1(C)S[C@@H]2[C@H](NC(=O)[C@H](N)c3ccc(O)cc3)C(=O)N2[C@H]1C(=O)O [AMOXICILLIN]
AUC [1]: Not checked
Cmax [2]: Not checked
MIC [3]: 0.06 µg/mL (≈ 0.164 µM)
MIC [4]: 0.12 µg/mL (≈ 0.328 µM)
MIC [5]: 0.06 µg/mL (≈ 0.164 µM)
MIC [6]: 0.06 µg/mL (≈ 0.164 µM)

CC[C@H]1OC(=O)[C@H](C)[C@@H](O[C@H]2C[C@@](C)(OC)[C@@H](O)[C@H](C)O2)[C@H](C)[C@@H](O[C@@H]2O[C@H](C)C[C@H](N(C)C)[C@H]2O)[C@](C)(OC)C[C@@H](C)C(=O)[C@H](C)[C@@H](O)[C@]1(C)O [CLARITHROMYCIN]
Cmax [8]: 1000 ng/mL
AUC [9]: 1770 ng·h/mL
MIC [3]: < 0.06 µg/mL
MIC [4]: < 0.06 µg/mL
MIC [5]: < 0.06 µg/mL
MIC [6]: < 0.06 µg/mL

Cc1ncc([N+](=O)[O-])n1CCO [METRONIDAZOLE]
AUC [1]: Not checked
Cmax [2]: Not checked
MIC [3]: 1 µg/mL (≈ 5.84 µM)
MIC [4]: 1 µg/mL (≈ 5.84 µM)
MIC [5]: 8 µg/mL (≈ 46.7 µM)
MIC [6]: 1 µg/mL (≈ 5.84 µM)

CN(C)[C@@H]1C(O)=C(C(N)=O)C(=O)[C@@]2(O)C(O)=C3C(=O)c4c(O)cccc4[C@@](C)(O)[C@H]3C[C@@H]12 [TETRACYCLINE]
MIC [3]: 1 µg/mL (≈ 2.25 µM)
MIC [4]: 1 µg/mL (≈ 2.25 µM)
MIC [5]: 1 µg/mL (≈ 2.25 µM)
MIC [6]: 1 µg/mL (≈ 2.25 µM)
